Measured values of several laboratories.
Cell line: HepG2
Observed: cell growth or viability

SMILES | technique | time | IC50
COc1cccc2c1C(=O)c1c(O)c3c(c(O)c1C2=O)C[C@@](O)(C(=O)CO)C[C@@H]3O[C@H]1C[C@H](N)[C@H](O)[C@H](C)O1 | MTT | 24 h | 3.6 µM
C=CCn1c(-c2ccc([N+](=O)[O-])cc2)nc2ccc(C)cc21 | MTT | – | 63.5 µM
O=Cc1ccc(CO)o1 | WST-1 | 48 h | 77.7 µM
COc1c(-c2coc3cc4c(cc3c2=O)CC(OC(C)=O)C(C)(C)O4)ccc2c1C=CC(C)(C)O2 (stereo not shown) | WST-1 | 72 h | 124 µM
Oc1ccccc1-c1nc2ccccc2[nH]1 | MTT | 48 h | 68.3 µM
Nc1nc(-c2ccc(NC(=O)c3ccc(Cl)c(Cl)c3)cc2F)c[nH]1 | XTT | 24 h | 16.9 µM
CC1=C(O)C(=O)C=C2C1=CC=C1[C@@]2(C)CC[C@@]2(C)[C@@H]3C[C@](C)(C(=O)OCCCn4ccc5ccccc54)CC[C@]3(C)CC[C@]12C | MTT | 48 h | > 100 µM
Oc1ncnc2cc(Nc3nc(-c4ccc(Cl)cc4)cs3)ccc12 | MTT | – | 9.36 µM
CC(=O)O[C@H]1C(=O)[C@@]2(C)[C@H]([C@H](OC(=O)c3ccccc3)[C@]3(O)C[C@H](OC(=O)[C@H](O)[C@@H](NC(=O)c4ccccc4)c4ccccc4)C(C)=C1C3(C)C)[C@]1(OC(C)=O)CO[C@@H]1C[C@@H]2O | – | – | 2 µg/mL
Cc1ccc(-c2cc(-c3ccc4oc(=O)cc(C)c4c3O)nc(N)n2)cc1 | MTT | 72 h | > 128 µg/mL
COc1ccnc(-c2cc(OC)ccn2)c1 | MTT | 48 h | > 50 µM
CCCCNC(=O)NNC(=O)c1cccc(Nc2nccc(-c3ccncc3)n2)c1 | MTT | 24 h | > 40 µM
COc1cc2ncnc(Nc3ccc(F)c(Cl)c3)c2cc1NC(=O)N/N=C/c1cccn1CCCN1CCOCC1 | MTT | 72 h | 0.12 µM
CC(C)(C)NC(=O)NNC(=O)c1ccc(Nc2nccc(-c3ccc(Cl)cc3)n2)cc1 | MTT | – | 4.48 µM
COc1cc2ncnc(Nc3ccc(F)c(Cl)c3)c2cc1NC(=O)N/N=C/c1cccn1CCCN1CCCC1 | MTT | 72 h | 0.06 µM
CC(=O)OCCOC(=O)[C@]1(C)CC[C@]2(C)CC[C@]3(C)C4=CC=C5C(=CC(=O)C(O)=C5C)[C@]4(C)CC[C@@]3(C)[C@@H]2C1 | MTT | 48 h | 2.55 µM
c1ccc2[nH]c(-c3ccncc3)nc2c1 | MTT | 48 h | 87.7 µM
COc1cc2ncnc(Nc3ccc(F)c(Cl)c3)c2cc1NC(=O)N/N=C/c1cccn1CCCN1CCN(C)CC1 | MTT | 72 h | 0.08 µM
COC(=O)CN=c1scc(-c2ccccc2)n1-c1ccccc1OC | MTT | 72 h | 22.7 µM
C[C@H]1[C@@H](O)O[C@@H]2O[C@@]3(C)CC[C@H]4[C@H](C)CC[C@@H]1[C@@]24OO3 | CCK-8 | 48 h | > 50 µM
O=C(NNC(=O)c1ccc(Nc2nccc(-c3ccccn3)n2)cc1)NC1CCCC1 | MTT | – | > 40 µM
COc1cc2ncnc(Nc3ccc(F)c(Cl)c3)c2cc1NC(=O)N/N=C/c1cccn1CCN1CCCC1 | MTT | 72 h | 0.16 µM
Fc1cccc(Cl)c1-c1nc2ccccc2[nH]1 | MTT | 48 h | > 100 µM
Cc1cc(C)n(-c2nc(Nc3ccc(Cl)cc3)nc(-n3nc(C)cc3C)n2)n1 | MTT | 72 h | 19.5 µM
CCN(CC)CCn1cccc1/C=N/NC(=O)Nc1cc2c(Nc3ccc(F)c(Cl)c3)ncnc2cc1O[C@H]1CCOC1 | MTT | 72 h | 0.54 µM

SMILES | technique | time | IC50
c1cnc2c(c1)ccc1cccnc12 | MTT | 48 h | > 50 µM
COCCCOC(=O)[C@]1(C)CC[C@]2(C)CC[C@]3(C)C4=CC=C5C(=CC(=O)C(O)=C5C)[C@]4(C)CC[C@@]3(C)[C@@H]2C1 | MTT | 48 h | 0.94 µM
O=C(N/N=C/c1cccn1CCCN1CCOCC1)Nc1cc2c(Nc3ccc(F)c(Cl)c3)ncnc2cc1O[C@H]1CCOC1 | MTT | 72 h | 1.89 µM
COC(=O)CN=c1scc(-c2ccccc2)n1-c1ccccc1[N+](=O)[O-] | MTT | – | 15.4 µM
CCCCNC(=O)NNC(=O)c1ccc(Nc2nccc(-c3ccccn3)n2)cc1 | MTT | 24 h | 15.7 µM
COc1cc2ncnc(Nc3ccc(F)c(Cl)c3)c2cc1NC(=O)N/N=C/c1cccn1CCN1CCOCC1 | MTT | 72 h | 0.03 µM
Clc1ccnc2c1ccc1c(Cl)ccnc12 | MTT | 48 h | > 50 µM
Oc1ccc(-c2csc(Nc3ccc4c(O)ncnc4c3)n2)cc1 | MTT | – | 14.2 µM
Cc1cc(=O)oc2ccc(-c3cc(-c4ccc(Cl)cc4)nc(N)n3)c(O)c12 | MTT | 72 h | 18.1 µg/mL
Cc1ccc(-c2ccc(O)cc2)c(C(=C2C=CC(=O)C=C2)c2ccc(O)cc2)c1C#Cc1ccc(O)cc1 | MTT | 48 h | 16.4 µM
O=[N+]([O-])c1ccc(Cn2cc(Cn3c4ccccc4c4nc5ccccc5nc43)nn2)cc1 | MTT | 24 h | > 100 µM
O=C(NNC(=O)c1ccc(Nc2nccc(-c3ccc(Cl)cc3)n2)cc1)NC1CCCCC1 | MTT | 24 h | 13.1 µM
C=CCn1c(-c2ccc(Cl)c(Cl)c2)nc2ccccc21 | MTT | – | 66.1 µM
COc1cc2c(Nc3ccc(NC(=O)c4ccccc4)cc3)ncnc2cc1OCCCN1CCOCC1 | MTS | 48 h | 3.3 µM
COc1cccc2c1C(=O)c1c(O)c3c(c(O)c1C2=O)C[C@@](O)(C(=O)CO)C[C@@H]3O[C@H]1C[C@H](N)[C@H](O)[C@H](C)O1 | MTT | 48 h | 0.1 µM
O=c1cc(-c2ccc(O)c(O)c2)oc2cc(O)cc(O)c12 | WST-1 | 48 h | 15.2 µM
Fc1ccc(-c2nc3ccccc3[nH]2)cc1 | MTT | 48 h | 35.8 µM
COc1ccc(-c2cc(-c3ccc4oc(=O)cc(C)c4c3O)nc(N)n2)cc1 | MTT | 72 h | > 128 µg/mL
CC(=O)O[C@H]1C(=O)[C@@]2(C)[C@H]([C@H](OC(=O)c3ccccc3)[C@]3(O)C[C@H](OC(=O)[C@H](O)[C@@H](NC(=O)c4ccccc4)c4ccccc4)C(C)=C1C3(C)C)[C@]1(OC(C)=O)CO[C@@H]1C[C@@H]2O | MTT | 48 h | 4.75 µM
CC1=C(O)C(=O)C=C2C1=CC=C1[C@@]2(C)CC[C@@]2(C)[C@@H]3C[C@](C)(C(=O)OCCCCCO)CC[C@]3(C)CC[C@]12C | MTT | 48 h | 10.1 µM
Cc1ccc2nc(-c3ccncc3)[nH]c2c1 | MTT | 48 h | 52.6 µM
COc1cc2ncnc(Nc3ccc(F)c(Cl)c3)c2cc1NC(=O)N/N=C/CN1CCOCC1 | MTT | 72 h | 4.42 µM
Oc1ncnc2cc(Nc3nc(-c4ccc(F)cc4)cs3)ccc12 | MTT | – | 7.92 µM
CC1=C(O)C(=O)C=C2C1=CC=C1[C@@]2(C)CC[C@@]2(C)[C@@H]3C[C@](C)(C(=O)OCCCN4C(=O)C5C=CC=CC5C4=O)CC[C@]3(C)CC[C@]12C (stereo partly shown) | MTT | 48 h | 1.27 µM
